Consider seven compounds from ChEMBL document CHEMBL1145014, “8-Aza-immucillins as transition-state analogue inhibitors of purine nucleoside phosphorylase and nucleoside hydrolases” (J Med Chem, 2003).

A short description of assay [1]: Inhibitory activity of compound against inosine-uridine nucleoside hydrolase (IU-NH) from crithidia fasciculata. A digest of the protocol:
(§1)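 Values are inhibition constants (Ki) against the nucleoside hydrolases: nonspecific inosine-uridine NH from *Crithidia fasciculata* and purine-specific inosine-adenosine-guanosine NH from *Trypanosoma brucei brucei*.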

Assay [2] in a line: Inhibitory activity of compound against […] inosine-adenosine-guanosine nucleoside hydrolase (IAG-NH) from Trypanosoma brucei. A digest of the protocol: as §1
In assay [3] the target is T1, Purine nucleoside phosphorylase (Homo sapiens, UniProt P00491).
T1 sequence (P00491 whole entry): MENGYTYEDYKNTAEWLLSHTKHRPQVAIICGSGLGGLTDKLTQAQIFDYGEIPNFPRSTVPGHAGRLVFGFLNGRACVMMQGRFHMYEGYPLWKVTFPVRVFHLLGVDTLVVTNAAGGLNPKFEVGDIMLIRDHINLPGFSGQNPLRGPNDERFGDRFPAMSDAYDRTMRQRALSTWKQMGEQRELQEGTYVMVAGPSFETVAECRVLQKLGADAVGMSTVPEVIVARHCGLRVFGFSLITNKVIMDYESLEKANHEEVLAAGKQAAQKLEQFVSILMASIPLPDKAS
Description: Inhibitory activity of compound against human purine nucleoside phosphorylase (PNP).

The target of assay [4] is T2, Purine nucleoside phosphorylase (Bos taurus, UniProt P55859).
T2 sequence (P55859 whole entry): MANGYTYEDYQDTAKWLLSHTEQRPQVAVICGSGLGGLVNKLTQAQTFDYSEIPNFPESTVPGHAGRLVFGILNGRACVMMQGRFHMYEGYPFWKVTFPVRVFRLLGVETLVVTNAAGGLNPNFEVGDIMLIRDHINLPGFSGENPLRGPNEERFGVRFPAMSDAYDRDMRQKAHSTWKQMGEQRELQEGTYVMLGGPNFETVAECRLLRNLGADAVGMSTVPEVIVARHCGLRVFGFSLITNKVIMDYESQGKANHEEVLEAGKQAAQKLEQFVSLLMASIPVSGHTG
The experiment in a line: Inhibitory activity of compound against bovine purine nucleoside phosphorylase (PNP).

For assay [5], the target named is T3, Purine nucleoside phosphorylase (Bos taurus) (UniProt P55859).
T3 sequence (whole entry): T2 sequence (P55859 whole entry)

Assay [6] deals with T4, Purine nucleoside phosphorylase (Homo sapiens) (UniProt P00491).
T4 sequence (whole entry): T1 sequence (P00491 whole entry)

SMILES strings stand for the structures. pKi: −log10 of the molar value.

As a reminder, the pKi is the negative decadic logarithm of the Ki, by convention in mol/L. Read a low pKi as a high Ki. Consider `Nc1[nH]cnc2c(C3N[C@H](CO)[C@H](O)[C@@H]3O)cnc1-2` (stereo partly specified), for which the values for the pKi in assay [1] and in assay [2] were 8.14 and 9.05, respectively.

On to `OC[C@H]1N[C@@H](c2n[nH]c3c(O)ncnc23)[C@H](O)[C@@H]1O`, for which the pKi was 9.98 in assay [3], 5.80 in assay [1], 10.38 in assay [4] and 4.86 in assay [2]. The K6 is 0.021 s⁻¹ in assay [5] and 0.013 s⁻¹ in assay [6].

In the case of `Nc1ncnc2c(C3N[C@H](CO)[C@H](O)[C@@H]3O)n[nH]c12` (stereo partly specified), the pKi in assay [1] is 6.82; in assay [2], 4.85.

On to `NC(=O)c1[nH]cc(C2N[C@H](CO)[C@H](O)[C@@H]2O)c1N` (stereo partly specified), for which the pKi in assay [1] is 8.52; in assay [2], 7.64.

For `Nc1nc2c([C@@H]3N[C@H](CO)[C@@H](O)[C@H]3O)c[nH]c2c(=O)[nH]1`, the pKi in assay [3] is 10.54; in assay [4], 10.52. Also, the K6 stood at 0.00019 s⁻¹ in assay [5] and 0.0015 s⁻¹ in assay [6].

`O=c1[nH]cnc2c([C@@H]3N[C@H](CO)[C@@H](O)[C@H]3O)c[nH]c12` [FORODESINE]: the values for the pKi in assay [1], in assay [4] and in assay [2] were 7.38, 10.64 and 7.62, respectively. In addition, the K6 in assay [5] came out at 4e-05 s⁻¹; in assay [6], 0.0015 s⁻¹.

`NC(=O)c1[nH]nc(C2N[C@H](CO)[C@H](O)[C@@H]2O)c1N` (stereo partly specified): the pKi was 10.02 in assay [3], 5.32 in assay [1], 10.22 in assay [4] and 5.43 in assay [2]. The compound also came in with a K6 in assay [5] of 0.019 s⁻¹.
